Data: ChEMBL document CHEMBL1667809, “Synthesis and in vitro antibacterial activity of 7-(3-alkoxyimino-5-amino/methylaminopiperidin-1-yl)fluoroquinolone derivatives” (Bioorg Med Chem Lett, 2011)
Converted amounts (≈) assume the structure as drawn.

Experiments:
Escherichia coli [1] = test: Antibacterial activity against Escherichia coli ATCC 25922 after 18 to 24 hrs by agar dilution method; format: functional
How it was run: (§1)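 Agar dilution on Petri dishes, each inoculated with 10⁴ cfu of the strain and incubated at 35 °C for 18–24 h. MIC read as the lowest compound concentration giving no visible growth on the plate.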

Pseudomonas aeruginosa [2] = test: Antibacterial activity against Pseudomonas aeruginosa ATCC 27853 after 18 to 24 hrs by agar dilution method; format: functional; how it was run: as §1
[3] = Cytotoxicity against african green monkey Vero cells after 24 hrs; format: cell-based; conditions: chlorocebus sabaeus
How it was run: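 Vero cells exposed to graded compound concentrations for 24 h, then viability assessed; CC₅₀ derived from the viability data.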

Staphylococcus aureus [4] = test: Ratio of compound MIC to GMFX MIC for methicillin-sensitive Staphylococcus aureus 10-04; format: functional
Staphylococcus aureus [5] = test: Antibacterial activity against methicillin-resistant Staphylococcus aureus 10-05 after 18 to 24 hrs by agar dilution method; format: functional
How it was run: (§2)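 Agar dilution on Petri dishes, each inoculated with 10⁴ cfu. Plates incubated at 35 °C for 18–24 h. MIC taken as the lowest test-compound concentration giving no visible growth on the plate. Reference drugs gemifloxacin, ciprofloxacin and levofloxacin run alongside for comparison.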

Staphylococcus aureus [6] = test: Ratio of compound MIC to CPFX MIC for methicillin-sensitive Staphylococcus aureus 10-04; format: functional
[7] = tested on: Staphylococcus epidermidis; test: Ratio of compound MIC to GMFX MIC for methicillin-resistant Staphylococcus epidermidis 10-5; format: functional
Staphylococcus aureus [8] = test: Ratio of compound MIC to LVFX MIC for methicillin-sensitive Staphylococcus aureus 10-04; format: functional
[9] = tested on: Staphylococcus epidermidis; test: Antibacterial activity against methicillin-resistant Staphylococcus epidermidis 10-5 after 18 to 24 hrs by agar dilution method; format: functional; how it was run: as §2
Pseudomonas aeruginosa [10] = test: Antibacterial activity against Pseudomonas aeruginosa 10-1 after 18 to 24 hrs by agar dilution method; format: functional; how it was run: as §1
Staphylococcus aureus [11] = test: Antibacterial activity against methicillin-sensitive Staphylococcus aureus 10-04 after 18 to 24 hrs by agar dilution method; format: functional; how it was run: as §1
Streptococcus pyogenes [12] = test: Ratio of compound MIC to LVFX MIC for Streptococcus hemolyticus 1002; format: functional
[13] = tested on: Staphylococcus epidermidis; test: Ratio of compound MIC to LVFX MIC for methicillin-resistant Staphylococcus epidermidis 10-5; format: functional
[14] = tested on: Staphylococcus epidermidis; test: Antibacterial activity against methicillin-sensitive Staphylococcus epidermidis 10-4 after 18 to 24 hrs by agar dilution method; format: functional; how it was run: as §1
Streptococcus pyogenes [15] = test: Antibacterial activity against Streptococcus hemolyticus 1002 after 18 to 24 hrs by agar dilution method; format: functional; how it was run: as §1
Streptococcus pyogenes [16] = test: Ratio of compound MIC to CPFX MIC for Streptococcus hemolyticus 1002; format: functional
Klebsiella pneumoniae = test: Antibacterial activity against Klebsiella pneumoniae 10-1 after 18 to 24 hrs by agar dilution method; format: functional; how it was run: as §1
Streptococcus pyogenes [17] = test: Ratio of compound MIC to GMFX MIC for Streptococcus hemolyticus 1002; format: functional
Streptococcus pneumoniae = test: Antibacterial activity against Streptococcus pneumoniae 1001 after 18 to 24 hrs by agar dilution method; format: functional; how it was run: as §1
Staphylococcus aureus [18] = test: Antibacterial activity against Staphylococcus aureus ATCC 25923 after 18 to 24 hrs by agar dilution method; format: functional; how it was run: as §1
Escherichia coli [19] = test: Antibacterial activity against Escherichia coli 10-02 after 18 to 24 hrs by agar dilution method; format: functional; how it was run: as §1
[20] = tested on: Staphylococcus epidermidis; test: Ratio of compound MIC to CPFX MIC for methicillin-resistant Staphylococcus epidermidis 10-5; format: functional
Staphylococcus aureus [21] = test: Ratio of compound MIC to LVFX MIC for methicillin-resistant Staphylococcus aureus 10-05; format: functional
Staphylococcus aureus [22] = test: Ratio of compound MIC to GMFX MIC for methicillin-resistant Staphylococcus aureus 10-05; format: functional
Staphylococcus aureus [23] = test: Ratio of compound MIC to CPFX MIC for methicillin-resistant Staphylococcus aureus 10-05; format: functional

SMILES | MIC (Escherichia coli [1]) | MIC (Pseudomonas aeruginosa [2]) | CC50 at 24 h [3] | Ratio (Staphylococcus aureus [4]) | MIC (Staphylococcus aureus [5]) | Ratio (Staphylococcus aureus [6]) | Ratio [7] | Ratio (Staphylococcus aureus [8]) | MIC [9] | MIC (Pseudomonas aeruginosa [10]) | MIC (Staphylococcus aureus [11]) | Ratio [13] | MIC [14] | MIC (Streptococcus pyogenes [15]) | MIC (Klebsiella pneumoniae) | MIC (Streptococcus pneumoniae) | MIC (Staphylococcus aureus [18]) | MIC (Escherichia coli [19]) | Ratio [20] | further results
CO/N=C1\CC(N)CN(c2c(F)cc3c(=O)c(C(=O)O)cn(C4CC4)c3c2OC)C1 (stereo unspecified) | 0.25 µg/mL (≈ 0.597 µM) | 4 µg/mL (≈ 9.56 µM) | 885 µM | 4 | 4 µg/mL (≈ 9.56 µM) | 4 | 2 | 4 | 4 µg/mL (≈ 9.56 µM) | 4 µg/mL (≈ 9.56 µM) | 0.5 µg/mL (≈ 1.19 µM) | 2 | 2 µg/mL (≈ 4.78 µM) | 4 µg/mL (≈ 9.56 µM) | 64 µg/mL (≈ 153 µM) | 0.25 µg/mL (≈ 0.597 µM) | 0.25 µg/mL (≈ 0.597 µM) | 0.25 µg/mL (≈ 0.597 µM) | 4 | Ratio (Streptococcus pyogenes [12]): 2; Ratio (Streptococcus pyogenes [16]): 2; Ratio (Streptococcus pyogenes [17]): 2
CCO/N=C1\CC(N)CN(c2c(F)cc3c(=O)c(C(=O)O)cn4c3c2OC[C@@H]4C)C1 (stereo partly specified) | 0.25 µg/mL (≈ 0.597 µM) | 8 µg/mL (≈ 19.1 µM) | 1240 µM | 4 | 4 µg/mL (≈ 9.56 µM) | 4 | 4 | 4 | 2 µg/mL (≈ 4.78 µM) | 32 µg/mL (≈ 76.5 µM) | 0.5 µg/mL (≈ 1.19 µM) | 4 | 0.5 µg/mL (≈ 1.19 µM) | 8 µg/mL (≈ 19.1 µM) | 64 µg/mL (≈ 153 µM) | 0.25 µg/mL (≈ 0.597 µM) | 0.25 µg/mL (≈ 0.597 µM) | 0.25 µg/mL (≈ 0.597 µM) | 8 | –
CCO/N=C1\CC(N)CN(c2c(F)cc3c(=O)c(C(=O)O)cn(C4CC4)c3c2F)C1 (stereo unspecified) | 0.25 µg/mL (≈ 0.595 µM) | 8 µg/mL (≈ 19 µM) | 1320 µM | 4 | 4 µg/mL (≈ 9.51 µM) | 4 | 2 | 4 | 4 µg/mL (≈ 9.51 µM) | > 128 µg/mL | 0.5 µg/mL (≈ 1.19 µM) | 2 | 0.5 µg/mL (≈ 1.19 µM) | 64 µg/mL (≈ 152 µM) | 64 µg/mL (≈ 152 µM) | 0.25 µg/mL (≈ 0.595 µM) | 0.25 µg/mL (≈ 0.595 µM) | 0.25 µg/mL (≈ 0.595 µM) | 4 | –
CCO/N=C1\CC(N)CN(c2c(F)cc3c(=O)c(C(=O)O)cn(C4CC4)c3c2OC)C1 (stereo unspecified) | 0.25 µg/mL (≈ 0.578 µM) | 8 µg/mL (≈ 18.5 µM) | 879 µM | 16 | 2 µg/mL (≈ 4.62 µM) | 16 | 4 | 16 | 2 µg/mL (≈ 4.62 µM) | > 128 µg/mL | 0.125 µg/mL (≈ 0.289 µM) | 4 | 1 µg/mL (≈ 2.31 µM) | 8 µg/mL (≈ 18.5 µM) | 128 µg/mL (≈ 296 µM) | 0.125 µg/mL (≈ 0.289 µM) | 0.25 µg/mL (≈ 0.578 µM) | 0.25 µg/mL (≈ 0.578 µM) | 8 | Ratio (Staphylococcus aureus [21]): 2; Ratio (Staphylococcus aureus [22]): 2; Ratio (Staphylococcus aureus [23]): 2
CCO/N=C1\CC(NC)CN(c2c(F)cc3c(=O)c(C(=O)O)cn(C4CC4)c3c2OC)C1 (stereo unspecified) | 0.25 µg/mL (≈ 0.56 µM) | 128 µg/mL (≈ 287 µM) | 1520 µM | 4 | 8 µg/mL (≈ 17.9 µM) | 4 | 2 | 4 | 4 µg/mL (≈ 8.96 µM) | 128 µg/mL (≈ 287 µM) | 0.5 µg/mL (≈ 1.12 µM) | 2 | 0.25 µg/mL (≈ 0.56 µM) | 128 µg/mL (≈ 287 µM) | 128 µg/mL (≈ 287 µM) | 1 µg/mL (≈ 2.24 µM) | 0.5 µg/mL (≈ 1.12 µM) | 0.25 µg/mL (≈ 0.56 µM) | 4 | –
